# Source: PubChem
# GASC-1 inh: human JMJD2C demethylase inhibition; inhibition, % at 2.35 µM; GST-JMJD2C(1-420) H3K9me3 demethylation, DELFIA europium; AID 2099; 0.069% of 330,000 active; Q9H3R0;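 active = more than half of a compound's replicate wells show inhibition beyond 50%, single wells judged on their own value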;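 note: signal counts dimethyl H3K9 product captured on neutravidin plate; 0% = median of DMSO wells and 100% = 0.3 times that DMSO median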
# Arr AP2 block: blocks beta-arrestin peptide binding to AP2 adaptin; 0.31% of 340,000 active; inhibition, % at 10 µM; AID 504490; FITC-arrestin peptide / GST-AP2 beads, flow cytometry; AP2 beta2 appendage carries R879A mutation;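 active = inhibition above a set limit, near 3 SD of compounds lacking own fluorescence, cut at about 54% in these data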;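 note: plate controls were DMSO wells for no effect and 5 µM unlabelled arrestin peptide for full effect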
#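 test system = AP2 appendage R879A on GSH beads | buffer or medium = PBS plus Tween 20 (0.05%) and BSA (0.1%) | incubation = 12 min plus 1 h, RT | detection = bead flow cytometry, FITC channel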
# SENP1 inh: blocks the human SENP1 SUMO protease catalytic domain; 0.21% of 360,000 active; inhibition, % at 10 µM; recombinant SENP1 catalytic domain, CyPet-SUMO1-YPet FRET cleavage; Q9P0U3;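 active = inhibition at least 30% at 10 µM, raw YFP signal under a set limit, fluorescence ratio 0.5 to 1.5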;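 note: 0% = enzyme with DMSO and 100% = no enzyme wells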
#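 material = recombinant human SENP1 catalytic domain, His6-tagged | quantity = 20 pM enzyme | reagent = 25 nM SUMO1 FRET substrate | compound dosing = 10 µM single point, 0.5% DMSO | timing = 50 min enzyme reaction, room temperature, light-protected | detection = FRET, CFP and YFP emission | control set = no-enzyme low, enzyme-DMSO high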
# FAS TE block: inhibitors of human fatty acid synthase thioesterase domain. recombinant FAS-TE, OMFH fluorogenic substrate, fluorescence endpoint. inhibition, % at 15 µM. 0.67% of 360,000 active. AID 602261;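 active = compounds whose normalised, plate-corrected inhibition of enzyme fluorescence in the single-dose primary screen is 50% or more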;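 note: 0% = DMSO with enzyme and 100% = substrate without enzyme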
# Arr AP2 CP1: blocks beta-arrestin peptide binding to human AP2. AID 504908. inhibition, % at 10 µM. 2% of 1,300 active. GST-AP2 beads, FITC arrestin peptide binding, flow cytometry; GST-fused beta2-adaptin appendage, R879A mutant. shares compounds with Arr AP2 block;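 active = inhibition above a set limit, roughly 3 SD of non-fluorescent compound noise, cut at about 38% in these data; inactive = inhibition at or below that limit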;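 note: loss of bead fluorescence from 50 nM FITC arrestin peptide bound to appendage; 0% = negative control wells and 100% = excess unlabelled arrestin peptide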
# Target sequence (P63010 whole entry, looked up, the tested form may be a part, one chain of several): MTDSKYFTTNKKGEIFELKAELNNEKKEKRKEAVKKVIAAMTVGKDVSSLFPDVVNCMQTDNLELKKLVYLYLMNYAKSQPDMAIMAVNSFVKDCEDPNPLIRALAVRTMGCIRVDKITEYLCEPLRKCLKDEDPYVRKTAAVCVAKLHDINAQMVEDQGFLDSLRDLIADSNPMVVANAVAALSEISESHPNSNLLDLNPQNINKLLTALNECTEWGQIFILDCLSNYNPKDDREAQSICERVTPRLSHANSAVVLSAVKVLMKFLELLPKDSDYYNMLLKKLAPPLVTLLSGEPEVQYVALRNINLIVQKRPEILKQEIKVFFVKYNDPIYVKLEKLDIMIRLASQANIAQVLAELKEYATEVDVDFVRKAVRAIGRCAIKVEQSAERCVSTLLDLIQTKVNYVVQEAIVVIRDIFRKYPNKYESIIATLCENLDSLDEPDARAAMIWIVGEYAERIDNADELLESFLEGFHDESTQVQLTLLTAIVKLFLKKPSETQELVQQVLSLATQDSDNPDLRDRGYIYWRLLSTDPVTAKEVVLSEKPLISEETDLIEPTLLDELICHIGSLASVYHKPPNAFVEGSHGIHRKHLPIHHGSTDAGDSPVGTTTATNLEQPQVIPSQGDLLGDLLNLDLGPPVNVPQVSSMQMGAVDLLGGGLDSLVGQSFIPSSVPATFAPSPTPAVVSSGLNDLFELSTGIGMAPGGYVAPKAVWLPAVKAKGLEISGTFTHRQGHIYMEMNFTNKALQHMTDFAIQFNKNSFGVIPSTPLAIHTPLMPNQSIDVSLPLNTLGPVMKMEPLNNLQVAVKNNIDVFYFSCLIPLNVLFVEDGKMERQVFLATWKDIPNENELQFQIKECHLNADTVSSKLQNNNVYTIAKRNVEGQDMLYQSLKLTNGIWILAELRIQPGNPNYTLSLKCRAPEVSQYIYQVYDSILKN
# GST-FITC bead: counter-screen for beta-arrestin AP2 inhibitors: GST-GSH bead binding; GST-fluorescein binding to GSH beads, fluorescence; inhibition, % at 10 µM; shares compounds with Arr AP2 block; 2% of 1,300 active;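 active = inhibition above 50%, about 3 SD of the inhibition seen with non-fluorescent compounds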;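 note: fluorescein maleimide labelled GST captured on 4 micron glutathione beads; higher means more loss of bead fluorescence from quenching or blocked binding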
# Starred values were filed as active, the others as inactive; . = not tested or not shown. Shown are actives, neighbours in structure and some others; about 1.1% of the full set was active somewhere.
SMILES,GASC-1 inh,Arr AP2 block,SENP1 inh,FAS TE block,Arr AP2 CP1,GST-FITC bead
Clc1ccccc1CN1CCN(c2ncccn2)CC1,-9,58*,1,-2,-10,-1
COc1ccccc1CN1CC(C(=O)NCc2cc(F)cc(C(F)(F)F)c2)CCC1=O (stereo not given),-19,-1,1,0,6,0
CC1CCCN(CCCNC(=O)c2ccc3c(c2)N(Cc2ccccc2F)C(=O)c2ccccc2S3(=O)=O)C1 (stereo not given),-1,59*,2,0,20,-14
CNc1ccn(C2CCCO2)c(=O)n1 (stereo not given),-1,-13,3,-6,.,.
Cn1c(=Nc2ccccc2)sc2ccccc21,-5,40,1,18,.,.
COc1cc(OC)cc(C(=O)N[C@H](C(=O)Nc2nc(-c3cc(OC)ccc3OC)cs2)C(C)C)c1,23,58*,0,28,-15,15
N=C(N)c1ccc(Cl)cc1,12,28,2,-4,.,.
Cc1cc(NC(=O)COC(=O)CCS(=O)(=O)c2ccc(C)c(C)c2)no1,0,7,1,1,.,.
COc1ccc(S(=O)(=O)N2CCOCC2)cc1NC(=O)c1ccc(=O)[nH]c1,.,-3,-1,-7,-8,-1
Cn1nc(C(=O)NC2CCCC2)c2ccccc2c1=O,.,69*,1,-8,4,0
COc1ccc2cc(C(=O)Nc3ccc(F)cc3)sc(=O)c2c1OC,-3,99*,-10,0,-1,-3
Cc1cc(Oc2cccc3c2S(=O)(=O)N(C2CCCC2)CC(COCc2ccccc2)O3)cc(C)c1C (stereo not given),.,57*,0,24,0,-8
CC(C)(C)NC(=O)/C(=C/c1ccco1)c1ccccc1,12,88*,7,-1,9,-2
COc1ccc(CCN2C(=O)CS/C2=N\NC(=O)c2ccc(C(C)(C)C)cc2)cc1OC,-2,62*,3,-1,5,-1
O=C(CSc1ccc(-c2ccco2)nn1)N1CCCCC1,-8,-2,0,-5,.,.
Cc1cc(C(=O)Nc2cccc(S(=O)(=O)N3CCCCC3)c2)c2ccccc2n1,-10,-6,-3,14,-9,-2
CCCS(=O)(=O)N1CCCC(C(=O)NCC2CCCO2)C1 (stereo not given),-2,80*,1,-4,3,-3
Cc1ccc(SCC(=O)NNC(=O)CCS(=O)(=O)c2ccccc2)cc1,3,9,2,-2,.,.
COc1ccc(C(=O)NC(=S)Nc2ccc(S(=O)(=O)Nc3cc(OC)nc(OC)n3)cc2)cc1,-3,56*,0,-2,-2,-3
COc1ccc(-c2cc(C(=O)Nc3ccc(C)c(N)c3)c3ccccc3n2)cc1,-6,9,1,19,.,.
Clc1cccc(CN2CCN(c3ncccn3)CC2)c1Cl,9,2,0,12,.,.
CN(CCOc1ccccc1)C(=O)c1cc([N+](=O)[O-])cc([N+](=O)[O-])c1,4,60*,-1,35,18,3
CCC(C(=O)NCc1ccco1)N(Cc1cccs1)C(=O)CNS(=O)(=O)c1ccccc1 (stereo not given),3,55*,1,-5,-2,0
N#Cc1cn(CCOc2ccc(F)cc2)c2ccccc12,-9,57*,0,22,8,-9
CCCCc1cc(=O)oc2c(CN3CCN(C)CC3)c(O)ccc12,-19,54*,-168,-6,-9,-5
COCCn1c(SCC(=O)Nc2ccc(S(=O)(=O)N(C)C)cc2)nc2ccccc21,4,57*,-1,4,0,-12
Cc1cc(C)cc(OCc2ccc(C(=O)NC3CCOC3=O)o2)c1 (stereo not given),2,5,-1,-5,.,.
CCOC(=O)c1sc2nc3c(SCCC#N)cc(C(=O)c4cc(F)ccc4O)cn3c(=O)c2c1C,-2,14,-29,14,.,.
COc1ccc(CCNCC(O)Cn2c3ccccc3c3ccccc32)cc1OC (stereo not given),-18,58*,0,-8,1,4
